According to ChEMBL document CHEMBL1765016, “Indolylarylsulfones as HIV-1 non-nucleoside reverse transcriptase inhibitors: new cyclic substituents at indole-2-carboxamide” (J Med Chem, 2011):

Legend:
[1] = molecular target: Human immunodeficiency virus type 1 reverse transcriptase (Human immunodeficiency virus 1, UniProt Q72547, L100I); assay: Inhibition of HIV1 reverse transcriptase L100I mutant expressed in Escherichia coli assessed as incorporation of [3H]dTTP into poly(rA)/oligo(dT) by scintillation counting
Summary of the method: (§1)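 The RT was recombinant p66(His)/p51 heterodimer, mutant form, expressed in E. coli. TCA-precipitable radioactivity on GF/C filters was read by scintillation. IC50 is the concentration giving 50% inhibition.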

[2] = test system: Human immunodeficiency virus 1; assay: Antiviral activity against […] harboring reverse transcriptase K103N mutant infected in human MT-4 cells assessed as inhibition of virus-induced cytopathicity after 4 days by MTT assay; type: functional, organism-based; details: Human immunodeficiency virus 1, MT4, 96 h
Summary of the method: (§2)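 MT-4 cells at 1 × 10⁵ cells/mL were infected with RT-mutant HIV-1 at a multiplicity of infection of 0.02. They were plated at once with serial compound dilutions (DMSO stocks of 50 mM or higher). […] Virus stocks had been titrated in MT-4 cells as CCID50.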

[3] = test system: Human immunodeficiency virus 1; assay: Antiviral activity against wild type HIV1 3B infected in human MT-4 cells assessed as inhibition of virus-induced cytopathicity after 4 days by MTT assay; type: functional, organism-based; details: Human immunodeficiency virus 1, 3B, MT4, 96 h
Summary of the method: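 MT-4 cells at 1 × 10⁵ cells/mL, infected at MOI 0.02 (virus titrated as CCID₅₀ in MT-4), dispensed immediately onto serial compound concentrations (DMSO stocks ≥50 mM). Viable cells counted by MTT after 4 days at 37 °C. EC₅₀ is the concentration giving 50% protection of cell viability. Values are means of at least three experiments.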

[4] = test system: Human immunodeficiency virus 1; assay: Antiviral activity against HIV1 harboring reverse transcriptase E138K mutant infected in human MT-4 cells assessed as inhibition of virus-induced cytopathicity after 4 days by MTT assay; type: functional, organism-based; details: Human immunodeficiency virus 1, MT4, 96 h; summary of the method: as §2
[5] = test system: Human immunodeficiency virus 1; assay: Antiviral activity against HIV1 harboring reverse transcriptase Y181C mutant infected in human MT-4 cells assessed as inhibition of virus-induced cytopathicity after 4 days by MTT assay; type: functional, organism-based; details: Human immunodeficiency virus 1, MT4, 96 h; summary of the method: as §2
[6] = test system: Human immunodeficiency virus 2; assay: Antiviral activity against HIV2 isolate ROD infected in human CEM cells assessed as inhibition of virus-induced cytopathicity after 4 days by microscopic analysis; type: functional, organism-based; details: Human immunodeficiency virus 2, ISOLATE ROD, CCRF-CEM, 96 h
Summary of the method: (§3)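 CEM cells (~3 × 10⁵ cells/mL) infected with ~100 CCID₅₀ virus per mL, seeded into wells with compound dilutions. Syncytia (giant cell) formation scored microscopically after 4 days at 37 °C. EC₅₀ is the concentration protecting cells by 50%. Values are means of two experiments in triplicate.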

[7] = Cytotoxicity against human CEM cells by coulter counter analysis; type: cell-based; details: CEM (CCRF-CEM) cells
Summary of the method: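 Mock-infected CEM cultures with compound, cell number counted by Coulter counter as percent of untreated control. CC₅₀ (50% reduction in proliferation) was read from plots against concentration. Values are means of two experiments in triplicate.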

[8] = molecular target: Human immunodeficiency virus type 1 reverse transcriptase (Human immunodeficiency virus 1, UniProt Q72547, K103N); assay: Inhibition of HIV1 reverse transcriptase K103N mutant expressed in Escherichia coli assessed as incorporation of [3H]dTTP into poly(rA)/oligo(dT) by scintillation counting; summary of the method: as §1
[9] = molecular target: Human immunodeficiency virus type 1 reverse transcriptase (Human immunodeficiency virus 1, UniProt Q72547); assay: Inhibition of HIV1 wild type reverse transcriptase expressed in Escherichia coli assessed as incorporation of [3H]dTTP into poly(rA)/oligo(dT) by scintillation counting
Summary of the method: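 Template was poly(rA)/oligo(dT) 10:1 (0.3 μM 3′-OH ends) with 10 μM [³H]dTTP, at 37 °C. TCA-precipitable counts were taken on GF/C filters. IC₅₀ is 50% inhibition of RT activity.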

[10] = test system: Human immunodeficiency virus 1; assay: Antiviral activity against HIV1 harboring reverse transcriptase L100I mutant infected in human MT-4 cells assessed as inhibition of virus-induced cytopathicity after 4 days by MTT assay; type: functional, organism-based; details: Human immunodeficiency virus 1, MT4, 96 h; summary of the method: as §2
[11] = molecular target: Human immunodeficiency virus type 1 reverse transcriptase (Human immunodeficiency virus 1, UniProt Q72547, Y181I); assay: Inhibition of HIV1 reverse transcriptase Y181I mutant expressed in Escherichia coli assessed as incorporation of [3H]dTTP into poly(rA)/oligo(dT) by scintillation counting; summary of the method: as §1
[12] = test system: Human immunodeficiency virus 1; assay: Antiviral activity against wild type HIV1 3B infected in human CEM cells assessed as inhibition of virus-induced cytopathicity after 4 days by microscopic analysis; type: functional, organism-based; details: Human immunodeficiency virus 1, 3B, CCRF-CEM, 96 h; summary of the method: as §3
[13] = Selectivity index, CC50 for human CEM cells to IC50 for HIV1 3B; type: functional, CCRF-CEM
Summary of the method: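 Ratio of CC₅₀ (Coulter count, mock-infected CEM) to EC₅₀ (CEM, HIV-1 IIIB, microscopic syncytia scoring at day 4).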

[14] = test system: Human immunodeficiency virus 1; assay: Antiviral activity against HIV1 harboring reverse transcriptase Y188L mutant infected in human MT-4 cells assessed as inhibition of virus-induced cytopathicity after 4 days by MTT assay; type: functional, organism-based; details: Human immunodeficiency virus 1, MT4, 96 h; summary of the method: as §2
[15] = test system: Human immunodeficiency virus 1; assay: Antiviral activity against HIV1 clade A/E ID12 infected in PHA-stimulated human PBMC assessed as inhibition of p24 production after 10 to 12 days by ELISA; type: functional, organism-based; details: Human immunodeficiency virus 1, clade A/E ID12
Summary of the method: (§4)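 PHA-stimulated (2 μg/mL, 3 days, 37 °C) donor PBMC blasts, washed in PBS, seeded 0.5 × 10⁶ cells/well in RPMI 1640 with 10% fetal calf serum and IL-2 (25 units/mL) containing varying compound concentrations; virus added at 250 pg p24/mL final. Supernatant collected days 10-12 and assayed for HIV-1 core antigen.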

[16] = test system: Human immunodeficiency virus 1; assay: Antiviral activity against HIV1 group O BCF06 infected in PHA-stimulated human PBMC assessed as inhibition p24 production after 10 to 12 days by ELISA; type: functional, organism-based; details: Human immunodeficiency virus 1, group O BCF06; summary of the method: as §4
[17] = test system: Human immunodeficiency virus 1; assay: Antiviral activity against HIV1 clade C DJ259 infected in PHA-stimulated human PBMC assessed as inhibition of p24 production after 10 to 12 days by ELISA; type: functional, organism-based; details: Human immunodeficiency virus 1, clade C DJ259; summary of the method: as §4
[18] = test system: Human immunodeficiency virus 1; assay: Antiviral activity against HIV1 clade A UG273 infected in PHA-stimulated human PBMC assessed as inhibition of p24 production after 10 to 12 days by ELISA; type: functional, organism-based; details: Human immunodeficiency virus 1, clade A UG273; summary of the method: as §4
[19] = test system: Human immunodeficiency virus 1; assay: Antiviral activity against HIV1 clade B BaL infected in PHA-stimulated human PBMC assessed as inhibition of p24 production after 10 to 12 days by ELISA; type: functional, organism-based; details: Human immunodeficiency virus 1, clade B BaL; summary of the method: as §4
[20] = test system: Human immunodeficiency virus type 1 reverse transcriptase (Human immunodeficiency virus 1), Q72547 [K103N]; assay: Ratio of compound IC50 to efavirenz IC50 for HIV1 reverse transcriptase K103N mutant

Compound | IC50 [1] [nM] | EC50 [2] [nM] | EC50 [3] [nM] | EC50 [4] [nM] | EC50 [5] [nM] | EC50 [6] [nM] | CC50 [7] [nM] | IC50 [8] [nM] | IC50 [9] [nM] | EC50 [10] [nM] | IC50 [11] [nM] | EC50 [12] [nM] | Selectivity Index [13] | EC50 [14] [nM] | EC50 [15] [nM] | EC50 [16] [nM] | EC50 [17] [nM] | EC50 [18] [nM] | EC50 [19] [nM] | Ratio IC50 [20]
Cc1cc(C)cc(S(=O)(=O)c2c(C(=O)NCCN3CCCC3)[nH]c3ccc(Cl)cc23)c1 | 248 | 80 | 19 | 260 | 380 | > 2000 | 7100 | 660 | 80 | 84 | > 40000 | 17 | 418 | > 1000 |  |  |  |  |  | 
Cc1cc(C)cc(S(=O)(=O)c2c(C(=O)NCCn3cccc3)[nH]c3ccc(Cl)cc23)c1 | 34 | 15 | 15 | 18 | 67 | > 10000 | 54000 | 85 | 14 | 11 | > 40000 | 6.5 | 8308 | > 1000 | 2.9 | 3.2 | 3.5 | 2.1 | 2.3 | 
Cc1cc(C)cc(S(=O)(=O)c2c(C(=O)NCCOc3ccccc3)[nH]c3ccc(Cl)cc23)c1 | > 40000 | > 1000 | 300 | 380 | > 1000 | > 10000 | 207000 | > 40000 | 2390 | 440 | > 40000 | 26 | 7962 | > 1000 |  |  |  |  |  | 
Cc1cc(C)cc(S(=O)(=O)c2c(C(=O)NCN3CCOCC3)[nH]c3ccc(Cl)cc23)c1 | 117 | 11 | 3.2 | 14 | 23 | > 2000 | 11000 | 512 | 54 | 8 | 5480 | 1.9 | 5789 | 440 | 0.3 | 0.9 | 0.5 | 0.1 | 0.1 | 
Cc1cc(C)cc(S(=O)(=O)c2c(C(=O)NCc3ccccc3)[nH]c3ccc(Cl)cc23)c1 | 15 | 11 | 11 | 18 | 46 | > 10000 | 244000 | > 40000 | 21 | 6.1 | > 40000 | 5.7 |  | 480 |  |  |  |  |  | 
Cc1cc(C)cc(S(=O)(=O)c2c(C(=O)NCN3CCCCC3)[nH]c3ccc(Cl)cc23)c1 | 37 |  |  |  |  | > 2000 | 9900 | 120 | 8 |  | 581 | 1.3 | 7615 |  |  |  |  |  |  | > 160
Cc1cc(C)cc(S(=O)(=O)c2c(C(=O)NCCc3ccccc3)[nH]c3ccc(Cl)cc23)c1 | 27 | 52 | 21 | 65 | 100 | > 50000 | 185000 | 10400 | 77 | 19 | > 40000 | 5.7 | 32456 | > 1000 |  |  |  |  |  | 
Cc1cc(C)cc(S(=O)(=O)c2c(C(=O)NCN3CCCC3)[nH]c3ccc(Cl)cc23)c1 | 26 |  |  |  |  | > 2000 | 11000 | 96 | 12 |  | 442 | 3.3 | 3333 |  | 0.3 | 0.2 | 0.1 | 0.1 | 0.1 | 
Cc1cc(C)cc(S(=O)(=O)c2c(C(=O)NCc3ccccc3)[nH]c3ccc(Br)cc23)c1 | 273 | 15 | 16 | 51 | 59 | > 2000 | 172000 | 1850 | 1050 | 11 | > 40000 | 5.7 | 30175 | ≥ 450 |  |  |  |  |  | 
Cc1cc(C)cc(S(=O)(=O)c2c(C(=O)NCc3ccccc3)[nH]c3ccc([N+](=O)[O-])cc23)c1 | 14 | 11 | 10 | 16 | 54 | > 2000 | 8000 | 459 | 17 | 7 | > 40000 | 6.2 | 1290 | 470 |  |  |  |  |  | 
